Results from ChEMBL document CHEMBL1123476, “Synthesis of congeners and prodrugs of the benzene maleimide photoadduct mitindomide as potential antitumor agents. 2” (J Med Chem, 1986).
Values joined by “and” are separate entries in the source; they are usually repeats but may differ in a detail not shown here. Equal values may be shown once.

How the values were obtained:
P388 [1] = test: Compound was tested for antitumor activity in P-388 lymphocytic leukemia system at 200 mg/kg dose levels per injection; 2/6; assay type: functional, Mus musculus
Procedure, shortened: (§1)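 P-388 leukemia in animals, Q01D×09 schedule: dose given daily for 9 days, in mg/kg per injection. Read-outs are survivors on day 4 (live/total animals), body-weight difference test minus control (g), and % T/C (median lifetime of treated ÷ median lifetime of controls × 100). Some compounds were tested in independent runs at different times.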

P388 [2] = test: Compound was tested for antitumor activity in P-388 lymphocytic leukemia system at 200 mg/kg dose levels per injection; 4/6; assay type: functional, Mus musculus; procedure, shortened: as §1
P388 [3] = test: Compound was tested for antitumor activity in P-388 lymphocytic leukemia system at 100 mg/kg dose levels per injection; 5/6; assay type: functional, Mus musculus; procedure, shortened: as §1
P388 [4] = test: (§2) Antitumor activity in P-388 lymphocytic leukemia system at 100 mg/kg dose levels per injection.; assay type: functional, Mus musculus; procedure, shortened: as §1
P388 [5] = test: as §2; assay type: functional, Mus musculus; remark: listed apart in the source
Procedure, shortened: (§3)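 P-388 leukemia in vivo, dosed Q01D×09 (one injection daily for 9 days, mg/kg per injection). Activity is %T/C, the median lifetime of treated animals divided by that of controls, ×100. Live animals on day 4 were counted against the total (survivors day 4). Repeat tests were done independently at different times.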

P388 [6] = test: Compound was tested for antitumor activity in P-388 lymphocytic leukemia system at 100 mg/kg dose levels per injection; Toxic; assay type: functional, organism-based; set-up: dose 100 mg/kg; conditions: Mus musculus; procedure, shortened: as §3
P388 [7] = test: Antitumor activity in P-388 lymphocytic leukemia system at 25 mg/kg dose levels per injection.; assay type: functional, Mus musculus; procedure, shortened: as §1
P388 [8] = test: (§4) Antitumor activity in P-388 lymphocytic leukemia system at 50 mg/kg dose levels per injection.; assay type: functional, Mus musculus; procedure, shortened: as §1
P388 [9] = test: Antitumor activity in P-388 lymphocytic leukemia system and the difference in body weight calculated at 100 mg/kg dose levels per injection.; assay type: functional, Mus musculus
P388 [10] = test: Antitumor activity in P-388 lymphocytic leukemia system and the difference in body weight was calculated at 200 mg/kg dose levels per injection.; assay type: functional, Mus musculus
P388 [11] = test: Compound was tested for antitumor activity in P-388 lymphocytic leukemia system at 200 mg/kg dose levels per injection.; assay type: functional, organism-based; set-up: dose 200 mg/kg; conditions: Mus musculus; procedure, shortened: as §3
P388 [12] = test: Antitumor activity in P-388 lymphocytic leukemia system at 25 mg/kg dose levels per injection; assay type: functional, Mus musculus; procedure, shortened: as §3
P388 [13] = test: as §4; assay type: functional, Mus musculus; procedure, shortened: as §3; remark: listed apart in the source
[14] = Solubility was determined; assay type: physicochemical
P388 [15] = test: Compound was tested for antitumor activity in P-388 lymphocytic leukemia system at 200 mg/kg dose levels per injection; 0/6; assay type: functional, Mus musculus; procedure, shortened: as §1
P388 [16] = test: Compound was tested for antitumor activity in P-388 lymphocytic leukemia system at 12.5 mg/kg dose levels per injection; 6/6; assay type: functional, Mus musculus; procedure, shortened: as §1
P388 [17] = test: Compound was tested for antitumor activity in P-388 lymphocytic leukemia system and the difference in body weight was calculated at 12.5 mg/kg dose levels per injection; assay type: functional, Mus musculus
P388 [18] = test: Antitumor activity in P-388 lymphocytic leukemia system and the difference in body weight was calculated at 25 mg/kg dose levels per injection.; assay type: functional, Mus musculus
P388 [19] = test: Antitumor activity in P-388 lymphocytic leukemia system and the difference in body weight was calculated at 50 mg/kg dose levels per injection.; assay type: functional, Mus musculus
P388 [20] = test: Compound was tested for antitumor activity in P-388 lymphocytic leukemia system at 12.5 mg/kg dose levels per injection; assay type: functional, Mus musculus; procedure, shortened: as §3
P388 [21] = test: Compound was tested for antitumor activity in P-388 lymphocytic leukemia system at 100 mg/kg dose levels per injection; 0/6; assay type: functional, Mus musculus; procedure, shortened: as §1
P388 [22] = test: Compound was tested for antitumor activity in P-388 lymphocytic leukemia system at 100 mg/kg dose levels per injection; 3/6; assay type: functional, Mus musculus; procedure, shortened: as §1
P388 [23] = test: Compound was tested for antitumor activity in P-388 lymphocytic leukemia system at 200 mg/kg dose levels per injection; 5/6; assay type: functional, Mus musculus; procedure, shortened: as §1
P388 [24] = test: Compound was tested for antitumor activity in P-388 lymphocytic leukemia system at 50 mg/kg dose levels per injection;6/6; assay type: functional, Mus musculus; procedure, shortened: as §1
P388 [25] = test: Compound was tested for antitumor activity in P-388 lymphocytic leukemia system. at 200 mg/kg dose levels per injection; Toxic; assay type: functional, organism-based; set-up: dose 200 mg/kg; conditions: Mus musculus; procedure, shortened: as §3
[26] = Solubility was determined; INS= less than 0.1; assay type: physicochemical
P388 [27] = test: Compound was tested for antitumor activity in P-388 lymphocytic leukemia system at 200 mg/kg dose levels per injection; 5/5; assay type: functional, Mus musculus; procedure, shortened: as §1
P388 [28] = test: (§5) Antitumor activity in P-388 lymphocytic leukemia system at 200 mg/kg dose levels per injection.; assay type: functional, Mus musculus; procedure, shortened: as §1
P388 [29] = test: Compound was tested for antitumor activity in P-388 lymphocytic leukemia system at 400 mg/kg dose levels per injection; 5/5; assay type: functional, Mus musculus; procedure, shortened: as §1
P388 [30] = test: Compound was tested for antitumor activity in P-388 lymphocytic leukemia system 25 mg/kg dose levels per injection; assay type: functional, Mus musculus; procedure, shortened: as §3
P388 [31] = test: Compound was tested for antitumor activity in P-388 lymphocytic leukemia system and the difference in body weight was calculated at 400 mg/kg dose levels per injection; assay type: functional, Mus musculus
P388 [32] = test: as §5; assay type: functional, Mus musculus; conditions: 200 mg/kg; procedure, shortened: as §3
P388 [33] = test: Compound was tested for antitumor activity in P-388 lymphocytic leukemia system at 25 mg/kg dose levels per injection; assay type: functional, Mus musculus; procedure, shortened: as §3
P388 [34] = test: Compound was tested for antitumor activity in P-388 lymphocytic leukemia system. at 400 mg/kg dose levels per injection; assay type: functional, Mus musculus; procedure, shortened: as §3
P388 [35] = test: Compound was tested for antitumor activity in P-388 lymphocytic leukemia system at 100 mg/kg dose levels per injection; 5/5; assay type: functional, Mus musculus; procedure, shortened: as §1
P388 [36] = test: Compound was tested for antitumor activity in P-388 lymphocytic leukemia system at 50 mg/kg dose levels per injection; 5/5; assay type: functional, Mus musculus; procedure, shortened: as §1
P388 [37] = test: Compound was tested for antitumor activity in P-388 lymphocytic leukemia system. at 400 mg/kg dose levels per injection; Toxic; assay type: functional, organism-based; set-up: dose 400 mg/kg; conditions: Mus musculus; procedure, shortened: as §3
P388 [38] = test: Compound was tested for antitumor activity in P-388 lymphocytic leukemia system at 400 mg/kg dose levels per injection; 6/6; assay type: functional, Mus musculus; procedure, shortened: as §1
P388 [39] = test: Compound was tested for antitumor activity in P-388 lymphocytic leukemia system. The difference in body weight was calculated at 25 mg/kg dose levels per injection; assay type: functional, Mus musculus

| Compound | Survivors at day 4 (P388 [4]) | T/C (P388 [5]) [%] | T/C (P388 [6]) | Survivors at day 4 (P388 [7]) | Survivors at day 4 (P388 [8]) | Weight difference (P388 [9]; 100 mg/kg) | Weight difference (P388 [10]; 200 mg/kg) | T/C (P388 [11]) | T/C (P388 [12]; 25 mg/kg) | T/C (P388 [13]; 50 mg/kg) | Solubility [14] [%] | Weight difference (P388 [9]) [g] | Weight difference (P388 [19]; 50 mg/kg) | Solubility [26] | Survivors at day 4 (P388 [28]) | T/C (P388 [5]; 100 mg/kg) | Weight difference (P388 [31]) [g] | T/C (P388 [32]) | T/C (P388 [33]) [%] | also measured |
| --- | --- | --- | --- | --- | --- | --- | --- | --- | --- | --- | --- | --- | --- | --- | --- | --- | --- | --- | --- | --- |
| O=C(O)CCC(=O)OCN1C(=O)C2C3C=CC(C2C1=O)C1C2C(=O)N(COC(=O)CCC(=O)O)C(=O)C2C31 (stereo not given) | 6 | 165 | Toxic | 6 | 6 | -4.4 g and -3.1 g | -6.7 g and -6.9 g | Toxic | 103% and 107% | 115% and 116% |  |  |  |  |  |  |  |  |  | Survivors at day 4 (P388 [1]): 2; Survivors at day 4 (P388 [2]): 4; Survivors at day 4 (P388 [3]): 5 |
| O=C1C2C3C=CC(C2C(=O)N1CO)C1C2C(=O)N(CO)C(=O)C2C31 (stereo not given) |  |  | Toxic | 6 | 6 |  |  | Toxic | 140% and 157% | 195% and 208% | 0.8 | -8.2 | -5.6 g and -6.5 g |  |  |  |  |  |  | Survivors at day 4 (P388 [15]): 0; Survivors at day 4 (P388 [16]): 6; Weight difference (P388 [17]): -0.7 g; Weight difference (P388 [18]; 25 mg/kg): -2.5 g and -3.3 g; T/C (P388 [20]): 105%; Survivors at day 4 (P388 [21]): 0; Survivors at day 4 (P388 [22]): 3 |
| O=C1C2C3CCC(C2C(=O)N1CO)C1C2C(=O)N(CO)C(=O)C2C31 (stereo not given) | 6 | 205 |  | 6 |  |  |  |  |  |  | 1 | -3.3 |  |  |  |  |  |  |  | Survivors at day 4 (P388 [23]): 5; Survivors at day 4 (P388 [24]): 6; Weight difference (P388 [10]): -4.7 g; Weight difference (P388 [18]): 0.1 g; Weight difference (P388 [19]): -1.8 g; T/C (P388 [12]): 102%; T/C (P388 [13]): 145%; T/C (P388 [25]): Toxic |
| CC(=O)OCN1C(=O)C2C3C=CC(C2C1=O)C1C2C(=O)N(COC(C)=O)C(=O)C2C31 (stereo not given) | 6 |  |  | 6 | 6 |  |  |  |  | 140% and 115% |  |  | -0.4 g and -0.7 g | Insoluble | 6 | 118% and 155% | -2.2 | 180% and 133% | 117 | Survivors at day 4 (P388 [27]): 5; Survivors at day 4 (P388 [29]): 5; Weight difference (P388 [30]): -0.1 g; T/C (P388 [34]): 208%; Survivors at day 4 (P388 [35]): 5; Survivors at day 4 (P388 [36]): 5 |
| O=C1C2C3C=CC(C2C(=O)N1CN1CCSCC1)C1C2C(=O)N(CN4CCSCC4)C(=O)C2C31 (stereo not given) | 6 |  |  | 6 | 6 | -2.9 g and -2.1 g | -5.1 g and -5.2 g |  |  | 166% and 121% |  |  | -1.4 g and -2.1 g | Insoluble | 6 | 148% and 165% | -5.7 | 166% and 194% | 99 | T/C (P388 [37]): Toxic; Survivors at day 4 (P388 [38]): 6; Weight difference (P388 [39]): -1.3 g |
